Series [1] deals with P388. Briefly: (§1) The % increase in lifespan of treated animals over that of control group of animals injected with tumor alone. The series is classed as functional, Mus musculus.
A short description of series [2]: Lipophilicity (Rm). The format is physicochemical. As to conditions: chromatographic, drug cations at pH 1-2.
Series [3] concerns P388. Briefly: (§2) Highest nontoxic optimal dose administered intraperitoneally after inoculation of P388 leukemia cells. The series is classed as functional, Mus musculus. Summed up:
(§3)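 Mice were inoculated with 10^6 P388 leukemia cells. Drug was given intraperitoneally in 30% v/v EtOH/water on days 1, 5 and 9 after inoculation. OD is the highest nontoxic dose in mg/kg per day.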

Another series has as its system L1210. Kind of series: In vitro inhibitory dose that reduces L1210 cell line by 50% when added for a period of 70h. The series is classed as functional. As to conditions: Mus musculus, L1210, 70 h; read-out: ID50 (the source's name). Summed up: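 L1210 cultures were exposed to drug for 70 h, and cells were then counted. IC50 is the drug concentration (nM) that reduces cell numbers to 50% of untreated controls.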

Series [4] relates to P388. The description is as §1. The series is classed as functional, Mus musculus. This is another data set of the same source.
In series [5] the test system is P388. The series is described as §2. The format is functional, Mus musculus. Summed up: as §3
The source holds these as a separate data set.

Series [6] in a line: Chromatographic measure of drug lipophilicity determined for drug cations was evaluated. The format is physicochemical.

Results on 24 molecules are retold here after ChEMBL document CHEMBL1122833, “Potential antitumor agents. 44. Synthesis and antitumor activity of new classes of diacridines: importance of linker chain rigidity for DNA binding kinetics and biological activity” (J Med Chem, 1985).

The term ILS denotes the gain in survival time of treated over control animals, in per cent.

For `Cn1nc(C(=O)NCCNc2c3ccccc3nc3ccccc23)cc1C(=O)NCCNc1c2ccccc2nc2ccccc12`, the ILS in the series on P388 [1] is 46%. Moreover, the Rm in series [2] is given as -0.3. Besides, in the series with P388 [3], the OD worked out at 20 mg/kg. Further, the IC50 in the series with L1210 was 13 nM.

Regarding `c1ccc2c(NCCCCCCCNc3c4ccccc4nc4ccccc34)c3ccccc3nc2c1`, the increase in lifespan (ILS) with P388 [1] was <20%. Further, the Rm in series [2] amounted to 0.21. For the same molecule, the OD with P388 [3] is 8.9 mg/kg. Also, the IC50 in the series with L1210 amounted to 50 nM.

Regarding `c1ccc2c(NCCN3CCN(CCNc4c5ccccc5nc5ccccc45)CC3)c3ccccc3nc2c1`, in the series with P388 [1], the ILS is recorded as <20%. The Rm in series [2] is given as -0.77. This molecule displayed an OD in the series with P388 [3] of 3 mg/kg. In addition, in the series with L1210, the IC50 turned out to be 78 nM.

Regarding `c1ccc2c(NCCCCCCCCCNc3c4ccccc4nc4ccccc34)c3ccccc3nc2c1`, in the series with P388 [1], the ILS is reported as <20%. The same molecule gave a Rm in series [2] of 0.4. The OD in the series with P388 [3] amounted to 5.9 mg/kg. Also, the IC50 in the series on L1210 was 160 nM.

Turning to `c1ccc2c(NCCCNCCNCCCNc3c4ccccc4nc4ccccc34)c3ccccc3nc2c1`, the ILS in the series with P388 [1] is on record as <20%. Further, the Rm in series [2] was -0.86. The molecule further gave an OD with P388 [3] of 10 mg/kg. In the series on L1210, the IC50 was 560 nM.

With `O=C(CCCNc1c2ccccc2nc2ccccc12)NCCNc1c2ccccc2nc2ccccc12`, the ILS in the series on P388 [1] is given as <20%. The Rm in series [2] is -0.19. This molecule registered an OD with P388 [3] of 50 mg/kg. Further, the IC50 in the series on L1210 is > 3500 nM.

For the molecule `Cn1nc(C(=O)NCCCCNc2c3ccccc3nc3ccccc23)cc1C(=O)NCCCCNc1c2ccccc2nc2ccccc12`, the increase in life span (ILS) in the series with P388 [1] is recorded as 26%. Moreover, the Rm in series [2] was 0.11. This molecule returned an OD with P388 [3] of 8.9 mg/kg. Moreover, in the series on L1210, the IC50 came to 24 nM.

Consider `c1ccc2c(NCCCCCNc3c4ccccc4nc4ccccc34)c3ccccc3nc2c1`, for which, in the series with P388 [1], the ILS is <20%. This molecule also gave a Rm in series [2] of 0.02. The molecule further yielded an OD with P388 [3] of 20 mg/kg. For the same molecule, the IC50 with L1210 was 3700 nM.

`Cn1nc(C(=O)NCCCNc2c3ccccc3nc3ccccc23)cc1C(=O)NCCCNc1c2ccccc2nc2ccccc12` registered an ILS in the series with P388 [1] of 65%. Further, in series [2], the Rm was 0. In the series with P388 [3], the OD amounted to 20 mg/kg. The IC50 with L1210 was found to be 55 nM.

As to `c1ccc2c(NCCCNCCCNc3c4ccccc4nc4ccccc34)c3ccccc3nc2c1`, in the series on P388 [1], the increase in life span (ILS) is <20%. For the same molecule, the Rm in series [2] was -0.53. The molecule further showed an OD with P388 [3] of 5 mg/kg. Besides, the IC50 in the series on L1210 is 480 nM.

Consider `c1ccc2c(NCCCN3CCN(CCCNc4c5ccccc5nc5ccccc45)CC3)c3ccccc3nc2c1`, for which the ILS in the series on P388 [4] and in the series with P388 [1] was <20% throughout. The Rm in series [2] and in series [6] was -0.72 each time. For the same molecule, the OD with P388 [5] and in the series on P388 [3] was 3 mg/kg in each case.

Take `O=C(CCNc1c2ccccc2nc2ccccc12)NCCNc1c2ccccc2nc2ccccc12`: the ILS with P388 [1] is listed as <20%. Also, the Rm in series [2] was -0.43. The same molecule displayed an OD with P388 [3] of 50 mg/kg. Also, the IC50 in the series on L1210 is > 3500 nM.

Take `c1ccc2c(NCCCCCCNc3c4ccccc4nc4ccccc34)c3ccccc3nc2c1`: the ILS in the series on P388 [1] was <20%. Also, the Rm in series [2] worked out at 0.15. Also, the OD in the series on P388 [3] stood at 13.3 mg/kg. Moreover, the IC50 in the series on L1210 came to 110 nM.

Turning to `c1ccc2c(NCCCCNc3c4ccccc4nc4ccccc34)c3ccccc3nc2c1`, the ILS with P388 [1] is listed as <20%. In series [2], the Rm was -0.21. The same molecule gave an OD in the series with P388 [3] of 30 mg/kg. In the series on L1210, the IC50 came out at 10800 nM.

Turning to `O=C(CCCNc1c2ccccc2nc2ccccc12)NCCCNc1c2ccccc2nc2ccccc12`, in the series on P388 [1], the ILS was <20%. Also, the Rm in series [2] is -0.12. In addition, the OD with P388 [3] was 50 mg/kg. The IC50 in the series with L1210 is > 3500 nM.

`c1ccc2c(NCCCCCCCCCCNc3c4ccccc4nc4ccccc34)c3ccccc3nc2c1`: in the series with P388 [1], the ILS is given as <20%. Besides, the Rm in series [2] is reported as 0.45. Besides, in the series with P388 [3], the OD was determined as 5.9 mg/kg. In the series with L1210, the IC50 worked out at 280 nM.

On to `CN(CCCNc1c2ccccc2nc2ccccc12)CCCNc1c2ccccc2nc2ccccc12`, for which the ILS in the series with P388 [1] is given as <20%. In addition, in series [2], the Rm was -0.65. Also, the OD in the series with P388 [3] came out at 10 mg/kg. In addition, the IC50 in the series on L1210 was found to be 780 nM.

With `c1ccc2c(NCCNCCNCCNc3c4ccccc4nc4ccccc34)c3ccccc3nc2c1`, the ILS in the series with P388 [1] is listed as <20%. Besides, the Rm in series [2] was -0.9. For the same molecule, the OD in the series on P388 [3] turned out to be 10 mg/kg. Besides, the IC50 in the series on L1210 came to 2900 nM.

Regarding `O=C(CCNc1c2ccccc2nc2ccccc12)NCCCNc1c2ccccc2nc2ccccc12`, the ILS in the series on P388 [1] is given as <20%. The Rm in series [2] was -0.28. For the same molecule, in the series on P388 [3], the OD worked out at 15 mg/kg. Also, the IC50 in the series on L1210 was > 3500 nM.

For `c1ccc2c(NCCCCCCCCNc3c4ccccc4nc4ccccc34)c3ccccc3nc2c1`, the ILS with P388 [1] is <20%. In series [2], the Rm is given as 0.28. The same molecule returned an OD in the series with P388 [3] of 8.9 mg/kg. Besides, the IC50 in the series on L1210 turned out to be 170 nM.

Take `c1ccc2c(NCCCCNCCCNc3c4ccccc4nc4ccccc34)c3ccccc3nc2c1`: the ILS with P388 [1] is reported as <20%. For the same molecule, in series [2], the Rm was -0.39. This molecule had an OD with P388 [3] of 10 mg/kg. In the series with L1210, the IC50 came out at 29 nM.

Regarding `O=C(CNc1c2ccccc2nc2ccccc12)NCCNc1c2ccccc2nc2ccccc12`, the increase in lifespan (ILS) in the series on P388 [1] is reported as <20%. Further, in series [2], the Rm was -0.41. Further, the OD in the series on P388 [3] was determined as 50 mg/kg. The IC50 in the series with L1210 was > 4000 nM.

Turning to `O=C(CNc1c2ccccc2nc2ccccc12)NCCCNc1c2ccccc2nc2ccccc12`, in the series with P388 [1], the increase in lifespan (ILS) is reported as <20%. For the same molecule, the Rm in series [2] is -0.24. The OD in the series on P388 [3] turned out to be 50 mg/kg. The IC50 in the series on L1210 was > 3500 nM.

In the case of `Nc1c2ccccc2nc2ccccc12` [AMINACRINE], the ILS in the series on P388 [1] is recorded as <20%. For the same molecule, the Rm in series [2] was -0.08. The same molecule had an OD in the series with P388 [3] of 20 mg/kg. Moreover, the IC50 in the series with L1210 stood at 1900 nM.
